These results are taken from ChEMBL document CHEMBL3045729, “Anti-tobacco mosaic virus (TMV) triterpenoid saponins from the leaves of Ilex oblonga” (J Agric Food Chem, 2007).

In brackets after ≈: the same amount, converted by molar mass.

Assay [1] deals with Tobacco mosaic virus. In words: Antiviral activity against Tobacco mosaic virus (TMV) inoculated in Nicotiana tabacum cv. K326 leaves assessed as inhibition of virus multiplication at 25 degC measured after 48 hr by indirect ELISA/leaf-disk method. The assay is classed as functional, organism-based. The method, boiled down: (§1)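 N. tabacum cv. K326 leaves mechanically inoculated with TMV at 10 µg/mL. After 7 h, 10-mm disks were floated on compound solutions (DMSO, diluted with water) for 48 h at 25 ± 1 °C. Solvent-only and healthy-leaf disks were controls; six repetitions. Ground disks were assayed by indirect ELISA (OD405) against an in-plate TMV standard curve. Inhibition was calculated relative to the solvent control.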

The test system of assay [2] is Tobacco mosaic virus. In words: Antiviral activity against Tobacco mosaic virus (TMV) inoculated in Nicotiana tabacum cv. K326 leaves assessed as inhibition of virus multiplication at 0.025 mg/ml at 25 degC measured after 48 hr by indirect ELISA/leaf-disk method. The assay is classed as functional. The method, boiled down: as §1
A general note: ELISA stands for enzyme-linked immunosorbent assay.

Assay [3] has as its system Tobacco mosaic virus. The experiment in a line: Antiviral activity against Tobacco mosaic virus (TMV) inoculated in Nicotiana tabacum cv. K326 leaves assessed as inhibition of virus multiplication at 0.05 mg/ml at 25 degC measured after 48 hr by indirect ELISA/leaf-disk method. The assay is classed as functional. In a few lines:
as §1

The subject of assay [4] is Tobacco mosaic virus. In words: Antiviral activity against Tobacco mosaic virus (TMV) inoculated in Nicotiana tabacum cv. K326 leaves assessed as inhibition of virus multiplication at 0.1 mg/ml at 25 degC measured after 48 hr by indirect ELISA/leaf-disk method. The assay is classed as functional. In a few lines:
as §1

Assay [5] has as its system Tobacco mosaic virus. In words: Antiviral activity against Tobacco mosaic virus (TMV) inoculated in Nicotiana tabacum cv. K326 leaves assessed as inhibition of virus multiplication at 0.2 mg/ml at 25 degC measured after 48 hr by indirect ELISA/leaf-disk method. The assay is classed as functional. The method, boiled down:
as §1

The subject of assay [6] is Tobacco mosaic virus. In words: Antiviral activity against Tobacco mosaic virus (TMV) inoculated in Nicotiana tabacum cv. K326 leaves assessed as inhibition of virus multiplication at 0.4 mg/ml at 25 degC measured after 48 hr by indirect ELISA/leaf-disk method. In kind it is functional. The method, boiled down: as §1

Consider `CC1(C)CC[C@]2(C(=O)O[C@@H]3O[C@H](CO)[C@@H](O)[C@H](O)[C@H]3O)CC[C@]3(C)C(=CC[C@@H]4[C@@]5(C)CC[C@H](O[C@@H]6OC[C@@H](O)[C@H](O)[C@H]6O)C(C)(C)[C@@H]5CC[C@]43C)[C@@H]2[C@@H]1O` [OBLONGANOSIDE K], for which the EC50 (commonly the concentration needed to bring the measured effect to its halfway point) in the assay with Tobacco mosaic virus [1] came to 76 µg/mL (≈ 99.1 µM). In addition, the inhibition (usually how much of the control response was suppressed) at 25 µg/mL in the assay with Tobacco mosaic virus [2] came to 13.1%. Further, the inhibition at 50 µg/mL in the assay on Tobacco mosaic virus [3] amounted to 31.4%. In the assay with Tobacco mosaic virus [4], the inhibition at 100 µg/mL amounted to 63.9%. Also, the inhibition at 200 µg/mL in the assay with Tobacco mosaic virus [5] came to 85.7%. Besides, the inhibition at 400 µg/mL with Tobacco mosaic virus [6] was found to be 88.5%.

For `C[C@@H]1CC[C@]2(C(=O)O[C@@H]3O[C@H](CO)[C@@H](O)[C@H](O)[C@H]3O)CC[C@]3(C)C(=CC[C@@H]4[C@@]5(C)CC[C@H](O)[C@@](C)(CO)[C@@H]5CC[C@]43C)[C@@H]2[C@]1(C)O` [PEDUNCULOSIDE], the inhibition at 200 µg/mL in the assay on Tobacco mosaic virus [5] was 41.5%.

Turning to `C[C@@H]1CC[C@]2(C(=O)O[C@@H]3O[C@H](CO)[C@@H](O)[C@H](O)[C@H]3O)CC[C@]3(C)C(=CC[C@@H]4[C@@]5(C)CC[C@H](O[C@@H]6OC[C@@H](O)[C@H](O)[C@H]6O)C(C)(C)[C@@H]5CC[C@]43C)[C@@H]2[C@]1(C)O` [OBLONGANOSIDE H], the inhibition at 200 µg/mL with Tobacco mosaic virus [5] is 37.4%.

In the case of `CC1(C)CC[C@]2(C(=O)O[C@@H]3O[C@H](CO)[C@@H](O)[C@H](O)[C@H]3O)CC[C@]3(C)C(=CC[C@@H]4[C@@]5(C)CC[C@H](O)C(C)(C)[C@@H]5CC[C@]43C)[C@@H]2[C@@H]1O`, in the assay on Tobacco mosaic virus [1], the EC50 was 80 µg/mL (≈ 126 µM). Also, the inhibition at 25 µg/mL in the assay on Tobacco mosaic virus [2] is 7.6%. For the same compound, the inhibition at 50 µg/mL in the assay on Tobacco mosaic virus [3] was found to be 25.3%. Moreover, in the assay on Tobacco mosaic virus [4], the inhibition at 100 µg/mL came to 65.7%. Moreover, in the assay with Tobacco mosaic virus [5], the inhibition at 200 µg/mL was 84.5%. In addition, the inhibition at 400 µg/mL in the assay on Tobacco mosaic virus [6] was 89.2%.

For the compound `C[C@@H]1CC[C@]2(C(=O)O[C@@H]3O[C@H](CO)[C@@H](O)[C@H](O)[C@H]3O)CC[C@]3(C)C(=CC[C@@H]4[C@@]5(C)C[C@@H](O)[C@H](O)[C@@](C)(CO)[C@@H]5CC[C@]43C)[C@@H]2[C@]1(C)O` [NIGAICHIGOSIDE F1], the inhibition at 200 µg/mL with Tobacco mosaic virus [5] was 24.9%.

Take `C[C@@H]1CC[C@]2(C(=O)O[C@@H]3O[C@H](CO)[C@@H](O)[C@H](O)[C@H]3O)CC[C@]3(C)C(=CC[C@@H]4[C@@]5(C)CC[C@H](O)C(C)(C)[C@@H]5CC[C@]43C)[C@@H]2[C@]1(C)O`: the inhibition at 200 µg/mL with Tobacco mosaic virus [5] was found to be 27%.

Regarding `CC1(C)[C@@H](O[C@@H]2OC[C@@H](O)[C@H](O)[C@H]2O)CC[C@]2(C)[C@H]3CC=C4[C@@H]5C[C@](C)(CO)CC[C@]5(C(=O)O[C@@H]5O[C@H](CO)[C@@H](O)[C@H](O)[C@H]5O)CC[C@@]4(C)[C@]3(C)CC[C@@H]12` [OBLONGANOSIDE L], the inhibition at 200 µg/mL in the assay on Tobacco mosaic virus [5] stood at 46.9%.

As for `C[C@@H]1CC[C@]2(C(=O)O[C@@H]3O[C@H](CO)[C@@H](O)[C@H](O)[C@H]3O)CC[C@]3(C)C(=CC[C@@H]4[C@@]5(C)CC[C@H](O[C@@H]6OC[C@@H](O)[C@H](O)[C@H]6O)[C@@](C)(CO)[C@@H]5CC[C@]43C)[C@@H]2[C@]1(C)O` [OBLONGANOSIDE I], in the assay with Tobacco mosaic virus [5], the inhibition at 200 µg/mL stood at 31.7%.

As for `CC1(C)CC[C@]2(C(=O)O[C@@H]3O[C@H](CO)[C@@H](O)[C@H](O)[C@H]3O)CC[C@]3(C)C(=CC[C@@H]4[C@@]5(C)CC[C@H](O[C@@H]6OC[C@@H](O)[C@H](O)[C@H]6O)[C@@](C)(CO)[C@@H]5CC[C@]43C)[C@@H]2[C@@H]1O` [OBLONGANOSIDE M], the 50% effective concentration (EC50) with Tobacco mosaic virus [1] came out at 85 µg/mL (≈ 109 µM). In addition, the inhibition at 25 µg/mL with Tobacco mosaic virus [2] was 5.2%. Besides, the inhibition at 50 µg/mL with Tobacco mosaic virus [3] amounted to 32.7%. For the same compound, in the assay on Tobacco mosaic virus [4], the inhibition at 100 µg/mL came to 61.5%. Moreover, the inhibition at 200 µg/mL in the assay with Tobacco mosaic virus [5] stood at 78.5%. The inhibition at 400 µg/mL in the assay with Tobacco mosaic virus [6] is 85.3%.

For `C[C@@H]1CC[C@]2(C(=O)O[C@@H]3O[C@H](CO)[C@@H](O)[C@H](O)[C@H]3O)CC[C@]3(C)C(=CC[C@@H]4[C@@]5(C)CC[C@@H]6O[C@H](CO)OC[C@@]6(C)[C@@H]5CC[C@]43C)[C@@H]2[C@]1(C)O` [OBLONGANOSIDE J], in the assay on Tobacco mosaic virus [5], the inhibition at 200 µg/mL was 28.1%.
